Measured values pooled from the literature.
Lines come from different studies, so protocols differ.
Cell line: HeLa
Effect on: cell growth or viability

| SMILES | assay | setting | IC50 |
| --- | --- | --- | --- |
| COc1cccc2c1C(=O)c1c(O)c3c(c(O)c1C2=O)C[C@@](O)(C(=O)CO)C[C@@H]3O[C@H]1C[C@H](N)[C@H](O)[C@H](C)O1 | SRB |  | 0.46 µM |
| CC1(C)SC2C(NC(=O)C(NC(=O)C3=C(O)C(Cc4ccccc4)NC3=O)c3ccccc3)C(=O)N2C1C(=O)O (centres unmarked) | ATP luminescence | 48 h | 122 µg/mL |
| COc1ccc2oc(C(=O)c3ccccc3)cc2c1-c1ccccc1 |  |  | > 50 µM |
| Cc1c(O)c(=O)ccn1-c1cccc(C(=O)O)c1 | MTT | 72 h | 600 µM |
| C[C@H](O)C(=O)CCCCCCC(=O)Nc1cccc(-c2cn(-c3ccccc3)nn2)c1 | XTT |  | 115 µM |
| COc1cc(OC)c2c(=O)cc(-c3ccccc3)oc2c1-c1c(OC)cc(OC)c2c(=O)cc(-c3ccccc3)oc12 | MTT | 48 h | 22.1 µM |
| CC(C)CC1NC(=O)C(C(=O)NC(C(=O)NC2C(=O)N3C2SC(C)(C)C3C(=O)O)c2ccccc2)=C1O (centres unmarked) | ATP luminescence | 48 h | 69.1 µg/mL |
| CN(C)CCOc1cc(NC(=O)c2cc(Cl)cc(C(=O)Nc3cc(OCCN(C)C)c4ccccc4n3)n2)nc2ccccc12 | ATP luminescence | 72 h | 3.2 µM |
| COc1ccc(-c2cc(=O)c3c(OC)cc(OC)cc3o2)cc1 | MTT | 48 h | 33 µM |
| O=C(Nc1cc(OCCN2CCCC2)c2ccccc2n1)c1cc(OCCN2CCCC2)cc(C(=O)Nc2cc(OCCN3CCCC3)c3ccccc3n2)n1 | ATP luminescence | 72 h | 2.3 µM |
| COc1cc(OC)c2c(=O)cc(-c3ccc(C(F)(F)F)cc3)oc2c1 | MTT | 48 h | > 100 µM |
| CCCCCCC#CC#CCCCCCC | MTT | 24 h | 36 µg/mL |
| COc1ccccc1C(=O)c1cc2c(-c3ccccc3)c(O)ccc2o1 |  |  | 24 µM |
| COC(=O)CN=c1scc(-c2ccccc2)n1-c1ccccc1OC | MTT | 72 h | 2.97 µM |
| c1cnc2c(c1)ccc1cccnc12 | MTT | 48 h | > 50 µM |
| CN(C)CCCOc1cc(NC(=O)c2cc(Cl)cc(C(=O)Nc3cc(OCCCN(C)C)c4ccccc4n3)n2)nc2ccccc12 | ATP luminescence | 72 h | 1.6 µM |
| C#CCOc1ccc(C(=O)c2cccc(NC(=O)CCc3cccc4c3B(O)OC4)c2)cc1 | ATP luminescence | 72 h | 1.33 µM |
| COc1cc(C)cc2oc(-c3cccc(Br)c3)cc(=O)c12 | MTT | 48 h | 32.9 µM |
| COc1cc(C#CC#Cc2cc(OC)cc(OC)c2)cc(OC)c1 | MTT | 24 h | 4.51 µg/mL |
| COc1cc(OC)c2c(=O)cc(-c3ccc(C(F)(F)F)cc3)oc2c1-c1c(OC)cc(OC)c2c(=O)cc(-c3ccc(C(F)(F)F)cc3)oc12 | MTT | 48 h | > 100 µM |
| CC1CS(=O)(=O)CCN1/N=C/c1ccc([N+](=O)[O-])o1 (centres unmarked) |  |  | 43 µM |
| CC1(C)SC2C(NC(=O)C(NC(=O)C3=C(O)C(Cc4ccc([N+](=O)[O-])cc4)NC3=O)c3ccccc3)C(=O)N2C1C(=O)O (centres unmarked) | ATP luminescence | 48 h | 133 µg/mL |
| COc1c2c(cc3c1OCO3)[C@]13C=C[C@H](OC)C[C@H]1N(C2)C[C@H]3OC(=O)c1cccc(C)c1 | WST-1 | 48 h | > 10 µM |
